Key:
[1] = test system: P. falciparum K1 (CQ-resistant strain); assay: In vitro antimalarial activity, P. falciparum K1; type: cell-based, Plasmodium falciparum; conditions: for K1 Relative SI: selective index (CC50/IC50), relative to SKM13-2HCl = 1
P. berghei NK65 = assay: 4-day suppressive test in P. berghei NK65-infected ICR mice; type: in vivo, Plasmodium berghei (ICR mice)
Method in brief: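 6-week-old ICR-1 mice were inoculated on day 0 with 107 blood-stage P. berghei NK65. The test compound was given i.v. at 10, 20 or 30 mg/kg once daily for 4 days. Body weight, survival and blood parasites were recorded daily for 2 weeks. At 8 dpi mice were euthanized and livers and spleens harvested.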

[2] = test system: P. falciparum 3D7 (CQ-sensitive strain); assay: In vitro antimalarial activity, P. falciparum 3D7; type: cell-based, Plasmodium falciparum; conditions: for 3D7 Relative SI: selective index (CC50/IC50), relative to SKM13-2HCl = 1
[3] = Turbidity of 1 mM drug in cell culture media; type: physicochemical; conditions: 1 mM dissolved in cell culture media (DMEM)
[4] = Solubility in deionized water; type: physicochemical; conditions: saturated aqueous solution, HPLC UV 342 nm
Method in brief: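 Saturated solutions of the test compound salt were made in deionized water and measured by UHPLC with UV detection at 342 nm. 1% TFA in water was added to the solvent to keep the salt form. Standards at 5 concentrations gave a linear regression, from which solubility was calculated.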

Vero cells = assay: Cytotoxicity test using the MTT assay; type: cell-based; conditions: read-out: Vero CC50, 2-day compound exposure
Method in brief: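 Vero cells were seeded at 104 per well in DMEM with 10% FBS. 12 h later, serial concentrations of test compound were added for 2 days at 37°C, 5% CO2. MTT was then added for 2 h and absorbance read at 490 nm. CC50 was derived from percentage growth inhibition. Run in triplicate, mean±SD.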

[5] = In vivo PK assessment in mice; parameters: species or system ICR mice; conditions: oral, 5 mg/kg single dose
Method in brief: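 Healthy female 7-week-old ICR mice (about 30 g), kept under specific pathogen-free conditions, three per group. Each got a single oral dose of test compound at 5 mg/kg. Blood was drawn at various times and plasma stored at −80°C. Levels were measured by LC–MS/MS with calibration and QC standards. Kinetic parameters came from regression of plasma concentration versus time.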

[6] = 10 mg/kg i.v. once daily for 4 days
[7] = 20 mg/kg, organs collected 8 dpi

Row | SMILES | K1 Relative SI [1] | parasitemia (P. berghei NK65; [6]) | 3D7 Relative SI [2] | turbidity [3] | solubility in deionized water [4] | IC50 ([1]; read-out: K1 IC50, P. falciparum K1, synchronized parasites) | body weight (P. berghei NK65; 10 mg/kg i.v. once daily for 4 days, infected mice) | parasitemia (P. berghei NK65; 20 mg/kg i.v. once daily for 4 days) | liver pigmentation (P. berghei NK65; [7]) | spleen size (P. berghei NK65; [7]) | parasitemia (P. berghei NK65; 30 mg/kg i.v. once daily for 4 days) | curative effect (survival) (P. berghei NK65; 30 mg/kg once daily, 6 dpi) | CC50 (Vero cells) | IC50 ([2]; read-out: 3D7 IC50, P. falciparum 3D7, synchronized parasites) | Tmax_h, time to peak concentration [5] | elimination half-life (t1/2) ([5]; comparison of both drugs) | Cmax/AUC higher than that of SAM13-2HCl ([5]; versus SAM13-2HCl)
1 | CCN(CC)CCCC(C)Nc1ccnc2cc(Cl)ccc12 (centres unmarked) [CQ, Chloroquine] | 3.5 | significantly reduced parasite density | 6.0 |  |  |  |  |  |  |  |  |  |  |  |  |  | 
2 | CN(C)CCNC(=O)/C=C/[C@H](Cc1ccccc1)Nc1ccnc2cc(Cl)ccc12 [SKM13-2HCl] | 1 | increased parasitemia | 1.0 | transparent | 850.8 mg/mL | 366 ± 19.8 nM | not observed | effectively suppressed parasitemia | decreased liver pigmentation | same size as those of the normal or CQ-treated groups | effectively suppressed parasitemia | complete curative effect | 55.2 ± 1.1 µM | 53.1 ± 10 nM | 15 min | similar | 2 fold
